System: Radical scavenging activity
Assay: Antioxidant activity assessed as ability to scavenge hydroxyl radicals by ABTS competition assay
Format: functional
Procedure, shortened: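 Hydroxyl radical scavenging in ethanolic medium by ABTS competition. Hydroxyl radicals oxidize ABTS to the stable ABTS•+ cation radical, read by absorbance at 405 nm. IC50 is the compound concentration giving a 50% reduction in ABTS•+.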

IC50 | Compound
> 10000 µM | COc1ccc(OC)c(CCCCCCCCCCCCCCCO)c1
600 µM | Cc1c(C)c2c(c(C)c1O)CCC(C)(C(=O)O)O2 (configuration not stated) [TROLOX]
